From PMC8851455 (ACS Omega, 2022)
Entries after “also recorded” stand apart in the source; their conditions may differ. Like-named read-outs stand apart in the source and are kept apart here.

Tests used:
ERβ = conditions: competing with E2; cited from earlier work
chicken embryo = assay: Chicken embryonic assay; assay type: in vivo; conditions: egg injection, day 18
MCF-7 cells [1] = conditions: proliferative activity at 10^–7 to 10^–5 M; cited from earlier work
zebrafish embryos = conditions: cited from earlier work
MCF-7 cells [2] = assay: MCF-7 cell proliferation assay; assay type: cell-based, human
Method in brief: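 MCF-7 cells exposed to test compound or E2 at six concentrations from 10–12 to 10–7 M in EA-free medium. Proliferation read as MTT product absorbance at 570 nm. Three independent trials, each in triplicate. % RME2 = 100 × (OD test − OD VC)/(max OD E2 − OD VC). EC50 from curve fitting. EEF = EC50 of E2/EC50 of sample. One-way ANOVA with Dunnett's test versus E2 at each concentration.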

[3] = system: S. typhimurium tester strains (TA98, TA100, and TA102); assay: Ames test, overall over three strains; assay type: cell-based, Salmonella typhimurium
S. typhimurium TA100 = assay: Ames test, strain TA100; assay type: cell-based, Salmonella typhimurium
ERα = conditions: competing with E2; cited from earlier work
S. typhimurium TA98 = assay: Ames test, strain TA98; assay type: cell-based, Salmonella typhimurium
S. typhimurium = conditions: incorporation or preincubation Ames assays, 10–3333 μg/plate; cited from earlier work
[4] = TA102 +S9, 5 × 10^–2 pmol/plate
[5] = TA102 +S9, 5 × 10^–3 pmol/plate
[6] = TA102 +S9, 5 × 10^–4 pmol/plate
[7] = TA102 +S9, 5 × 10^–5 pmol/plate
[8] = TA102 -S9, 5 × 10^–2 pmol/plate
[9] = TA102 -S9, 5 × 10^–3 pmol/plate
[10] = TA102 -S9, 5 × 10^–4 pmol/plate
[11] = TA102 -S9, 5 × 10^–5 pmol/plate
[12] = higher dose (0.5 mM: 450–500 μg/kg; E2 0.1 mM: 91 μg/kg)
[13] = lower dose (0.05 mM: 45–50 μg/kg; E2 0.01 mM: 9.1 μg/kg)
[14] = TA100 +S9, 5 × 10^–2 pmol/plate
[15] = TA100 +S9, 5 × 10^–3 pmol/plate
[16] = TA100 +S9, 5 × 10^–4 pmol/plate
[17] = TA100 +S9, 5 × 10^–5 pmol/plate
[18] = TA100 -S9, 5 × 10^–2 pmol/plate
[19] = TA100 -S9, 5 × 10^–3 pmol/plate
[20] = TA100 -S9, 5 × 10^–4 pmol/plate
[21] = TA100 -S9, 5 × 10^–5 pmol/plate

O=c1c(-c2ccc(O)cc2)coc2cc(O)cc(O)c12 [genistein]
binding affinity for ERβ (ERβ): 87%
MI (S. typhimurium TA102; TA102 +S9, 0.5 pmol/plate): 1.1
number of revertants/plate (M ± SD) (S. typhimurium TA102; TA102 +S9, 0.5 pmol/plate): 336 ± 17 revertants/plate
MI (S. typhimurium TA102; TA102 +S9, 5 pmol/plate): 1.0
number of revertants/plate (M ± SD) (S. typhimurium TA102; TA102 +S9, 5 pmol/plate): 299 ± 4 revertants/plate
MI (S. typhimurium TA102; TA102 +S9, 50 pmol/plate): 1.1
number of revertants/plate (M ± SD) (S. typhimurium TA102; TA102 +S9, 50 pmol/plate): 324 ± 28 revertants/plate
MI (S. typhimurium TA102; [4]): 1.0
number of revertants/plate (M ± SD) (S. typhimurium TA102; [4]): 311 ± 18 revertants/plate
MI (S. typhimurium TA102; [5]): 1.0
number of revertants/plate (M ± SD) (S. typhimurium TA102; [5]): 312 ± 13 revertants/plate
MI (S. typhimurium TA102; [6]): 0.9
number of revertants/plate (M ± SD) (S. typhimurium TA102; [6]): 285 ± 10 revertants/plate
MI (S. typhimurium TA102; [7]): 0.9
number of revertants/plate (M ± SD) (S. typhimurium TA102; [7]): 290 ± 4 revertants/plate
MI (S. typhimurium TA102; TA102 -S9, 0.5 pmol/plate): 1.0
number of revertants/plate (M ± SD) (S. typhimurium TA102; TA102 -S9, 0.5 pmol/plate): 247 ± 18 revertants/plate
MI (S. typhimurium TA102; TA102 -S9, 5 pmol/plate): 0.9
number of revertants/plate (M ± SD) (S. typhimurium TA102; TA102 -S9, 5 pmol/plate): 240 ± 8 revertants/plate
MI (S. typhimurium TA102; TA102 -S9, 50 pmol/plate): 0.8
number of revertants/plate (M ± SD) (S. typhimurium TA102; TA102 -S9, 50 pmol/plate): 215 ± 27 revertants/plate
MI (S. typhimurium TA102; [8]): 0.9
number of revertants/plate (M ± SD) (S. typhimurium TA102; [8]): 222 ± 30 revertants/plate
MI (S. typhimurium TA102; [9]): 0.8
number of revertants/plate (M ± SD) (S. typhimurium TA102; [9]): 198 ± 8 revertants/plate
MI (S. typhimurium TA102; [10]): 0.8
number of revertants/plate (M ± SD) (S. typhimurium TA102; [10]): 196 ± 20 revertants/plate
MI (S. typhimurium TA102; [11]): 0.8
number of revertants/plate (M ± SD) (S. typhimurium TA102; [11]): 207 ± 5 revertants/plate
LSI (liver somatic index) (chicken embryo; [12]): 2.12 ± 0.14%
malformation rate (chicken embryo; [12]): 0.0%
mortality rate (chicken embryo; [12]): 50%
number of dead chicken embryo (chicken embryo; [12]): 5
number of malformation chicken embryo (chicken embryo; [12]): 0
weights: embryo (chicken embryo; [12]): 23.88 ± 2.02 g
weights: heart (chicken embryo; [12]): 0.20 ± 0.03 g
weights: liver (chicken embryo; [12]): 0.50 ± 0.09 g
LSI (liver somatic index) (chicken embryo; [13]): 2.05 ± 0.44%
REEW (ratio of embryo to egg weight) (chicken embryo; [13]): 0.41 ± 0.049
malformation rate (chicken embryo; [13]): 0.0%
mortality rate (chicken embryo; [13]): 40.0%
number of dead chicken embryo (chicken embryo; [13]): 4
number of malformation chicken embryo (chicken embryo; [13]): 0
weights: embryo (chicken embryo; [13]): 21.96 ± 0.73 g
weights: heart (chicken embryo; [13]): 0.17 ± 0.01 g
weights: liver (chicken embryo; [13]): 0.46 ± 0.10 g
concentration of maximum proliferative activity in MCF-7 cells (MCF-7 cells [1]): 10^–6 M
developmental toxicity in zebrafish model (zebrafish embryos; at 1–50 μM): showing developmental toxicity
survival rate for zebrafish embryos (zebrafish embryos; exposure at 0.025 to 0.1 mM): significantly decreased the survival rate
EEF (estradiol equivalent factor) (MCF-7 cells [2]; EC50 of E2 divided by that of the test compound): 0.08
EC50 (MCF-7 cells [2]; Homo sapiens, MCF7): 0.12 nM
max % RME2 (MCF-7 cells [2]; highest % RME2 (relative maximum % E2) in test range 10^–12–10^–7 M): 48%
Ames test outcome (signs of mutagenicity) ([3]; 5 × 10^–5 to 50 pmol/plate, with or without S9): did not significantly increase numbers at any strains and test concentrations; also recorded: did not demonstrate such a sign
max MI value ([3]; highest MI from test range 5 × 10^–5 to 50 pmol/plate): 1.2
MI (S. typhimurium TA100; TA100 +S9, 0.5 pmol/plate): 1.0
number of revertants/plate (M ± SD) (S. typhimurium TA100; TA100 +S9, 0.5 pmol/plate): 307 ± 7 revertants/plate
MI (S. typhimurium TA100; TA100 +S9, 5 pmol/plate): 0.9
number of revertants/plate (M ± SD) (S. typhimurium TA100; TA100 +S9, 5 pmol/plate): 301 ± 13 revertants/plate
MI (S. typhimurium TA100; TA100 +S9, 50 pmol/plate): 0.9
number of revertants/plate (M ± SD) (S. typhimurium TA100; TA100 +S9, 50 pmol/plate): 296 ± 11 revertants/plate
MI (S. typhimurium TA100; [14]): 1.0
number of revertants/plate (M ± SD) (S. typhimurium TA100; [14]): 308 ± 8 revertants/plate
MI (S. typhimurium TA100; [15]): 1.0
number of revertants/plate (M ± SD) (S. typhimurium TA100; [15]): 313 ± 11 revertants/plate
MI (S. typhimurium TA100; [16]): 0.9
number of revertants/plate (M ± SD) (S. typhimurium TA100; [16]): 301 ± 4 revertants/plate
MI (S. typhimurium TA100; [17]): 0.9
number of revertants/plate (M ± SD) (S. typhimurium TA100; [17]): 294 ± 6 revertants/plate
MI (S. typhimurium TA100; TA100 -S9, 0.5 pmol/plate): 1.0
number of revertants/plate (M ± SD) (S. typhimurium TA100; TA100 -S9, 0.5 pmol/plate): 103 ± 10 revertants/plate
MI (S. typhimurium TA100; TA100 -S9, 5 pmol/plate): 0.9
number of revertants/plate (M ± SD) (S. typhimurium TA100; TA100 -S9, 5 pmol/plate): 96 ± 4 revertants/plate
MI (S. typhimurium TA100; TA100 -S9, 50 pmol/plate): 0.8
number of revertants/plate (M ± SD) (S. typhimurium TA100; TA100 -S9, 50 pmol/plate): 80 ± 12 revertants/plate
MI (S. typhimurium TA100; [18]): 0.9
number of revertants/plate (M ± SD) (S. typhimurium TA100; [18]): 97 ± 11 revertants/plate
MI (S. typhimurium TA100; [19]): 1.0
number of revertants/plate (M ± SD) (S. typhimurium TA100; [19]): 100 ± 11 revertants/plate
MI (S. typhimurium TA100; [20]): 0.9
number of revertants/plate (M ± SD) (S. typhimurium TA100; [20]): 94 ± 8 revertants/plate
MI (S. typhimurium TA100; [21]): 1.0
number of revertants/plate (M ± SD) (S. typhimurium TA100; [21]): 98 ± 6 revertants/plate
binding affinity for ERα (ERα): 4%
MI (S. typhimurium TA98; TA98 +S9, 0.5 pmol/plate): 1.1
number of revertants/plate (M ± SD) (S. typhimurium TA98; TA98 +S9, 0.5 pmol/plate): 26 ± 13 revertants/plate
MI (S. typhimurium TA98; TA98 +S9, 5 pmol/plate): 1.0
number of revertants/plate (M ± SD) (S. typhimurium TA98; TA98 +S9, 5 pmol/plate): 23 ± 14 revertants/plate
MI (S. typhimurium TA98; TA98 +S9, 50 pmol/plate): 1.2
number of revertants/plate (M ± SD) (S. typhimurium TA98; TA98 +S9, 50 pmol/plate): 28 ± 16 revertants/plate
MI (S. typhimurium TA98; TA98 +S9, 5 × 10^–2 pmol/plate): 1.2
number of revertants/plate (M ± SD) (S. typhimurium TA98; TA98 +S9, 5 × 10^–2 pmol/plate): 28 ± 5 revertants/plate
MI (S. typhimurium TA98; TA98 +S9, 5 × 10^–3 pmol/plate): 1.2
number of revertants/plate (M ± SD) (S. typhimurium TA98; TA98 +S9, 5 × 10^–3 pmol/plate): 28 ± 10 revertants/plate
MI (S. typhimurium TA98; TA98 +S9, 5 × 10^–4 pmol/plate): 1.0
number of revertants/plate (M ± SD) (S. typhimurium TA98; TA98 +S9, 5 × 10^–4 pmol/plate): 24 ± 8 revertants/plate
MI (S. typhimurium TA98; TA98 +S9, 5 × 10^–5 pmol/plate): 0.8
number of revertants/plate (M ± SD) (S. typhimurium TA98; TA98 +S9, 5 × 10^–5 pmol/plate): 19 ± 6 revertants/plate
MI (S. typhimurium TA98; TA98 -S9, 0.5 pmol/plate): 0.7
number of revertants/plate (M ± SD) (S. typhimurium TA98; TA98 -S9, 0.5 pmol/plate): 15 ± 1 revertants/plate
MI (S. typhimurium TA98; TA98 -S9, 5 pmol/plate): 0.8
number of revertants/plate (M ± SD) (S. typhimurium TA98; TA98 -S9, 5 pmol/plate): 18 ± 6 revertants/plate
MI (S. typhimurium TA98; TA98 -S9, 50 pmol/plate): 0.6
number of revertants/plate (M ± SD) (S. typhimurium TA98; TA98 -S9, 50 pmol/plate): 13 ± 4 revertants/plate
MI (S. typhimurium TA98; TA98 -S9, 5 × 10^–2 pmol/plate): 0.7
number of revertants/plate (M ± SD) (S. typhimurium TA98; TA98 -S9, 5 × 10^–2 pmol/plate): 16 ± 2 revertants/plate
MI (S. typhimurium TA98; TA98 -S9, 5 × 10^–3 pmol/plate): 0.5
number of revertants/plate (M ± SD) (S. typhimurium TA98; TA98 -S9, 5 × 10^–3 pmol/plate): 11 ± 1 revertants/plate
MI (S. typhimurium TA98; TA98 -S9, 5 × 10^–4 pmol/plate): 0.6
number of revertants/plate (M ± SD) (S. typhimurium TA98; TA98 -S9, 5 × 10^–4 pmol/plate): 13 ± 6 revertants/plate
MI (S. typhimurium TA98; TA98 -S9, 5 × 10^–5 pmol/plate): 0.7
number of revertants/plate (M ± SD) (S. typhimurium TA98; TA98 -S9, 5 × 10^–5 pmol/plate): 15 ± 4 revertants/plate
mutagenic activity in Ames assays (S. typhimurium): No mutagenic activity
